Activity calls are given as the source filed them. No cut-off for these calls is given here.
Experiments:
Trypanosoma cruzi [1] = experiment: Inhibition of Trypanosoma cruzi recombinant trans-sialidase at 1 mM after 10 mins by MUNANA continuous fluorimetric assay
Outline: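 Recombinant His-tagged 70 kDa TcTS, truncated to drop the C-terminal repeats and keep the catalytic N-terminal domain. Enzyme and inhibitor were preincubated 10 min at 26 °C in phosphate buffer pH 7.4. MuNANA (assay concentration 0.1 mM) was then added, and released methylumbelliferone fluorescence was read after 10 min (ex 360, em 460 nm). Run in duplicate.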

Trypanosoma cruzi [2] = experiment: Antitrypanosomal activity against Trypanosoma cruzi Y at > 100 uM after 24 hrs; assay type: functional
Outline: (§1)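 Y-strain trypomastigotes from LLC-MK₂ cultures, 6.5 × 10⁶ parasites/ml in RPMI with 10% FBS. Exposure included 750, 500, 250 and 100 µM at 37 °C, 5% CO₂. Poorly water-soluble compounds needed 0.6% DMSO and were capped at 0.75 mM. Benznidazole was the reference drug. Viability was measured by counting motile forms after 24 h.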

[3] = Cytotoxicity against mouse splenocytes at 50 to 100 uM after 24 hrs using propidium iodide staining by FACS analysis; assay type: cell-based; settings: splenocyte
Outline: (§2)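 Spleen cells from C57BL/6 mice were mechanically dissociated and given red-cell lysis for 4 min in Tris-HCl pH 7.5/NH₄Cl. They were plated at 5 × 10⁵ cells/well with test compounds (maximum 0.25 mM for less soluble ones) for 24 h at 37 °C, 5% CO₂. 0.5% Tween 20 was the death control. Cells were stained with 10 µg/mL propidium iodide.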

[4] = Cytotoxicity against mouse splenocytes after 24 hrs using propidium iodide staining by FACS analysis; assay type: cell-based; settings: splenocyte; outline: as §2
Trypanosoma cruzi [5] = experiment: Inhibition of Trypanosoma cruzi recombinant trans-sialidase at 0.5 mM after 10 mins by MUNANA continuous fluorimetric assay
Outline: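 Same His-tagged truncated recombinant TcTS (catalytic N-terminal domain) in phosphate buffer pH 7.4. Samples were dissolved in water with 0.6% DMSO and tested at 0.5 mM. Preincubation was 10 min at 26 °C, then 0.1 mM MuNANA was added. Mu fluorescence was read at 10 min (ex 360, em 460 nm), in duplicate.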

Trypanosoma cruzi [6] = experiment: Antitrypanosomal activity against Trypanosoma cruzi Y at < 100 uM after 24 hrs; assay type: functional, organism-based; outline: as §1
[7] = in the assay text read “in the low 100s of uM range” for “at < 100 uM”

OC[C@H]1O[C@@H](n2cc(-c3ccccc3Br)nn2)[C@H](O)[C@@H](O)[C@H]1O
inhibition (Trypanosoma cruzi [1]): 33%

OC[C@H]1O[C@@H](n2cc(Cc3ccccc3)nn2)[C@H](O)[C@@H](O)[C@H]1O
inhibition (Trypanosoma cruzi [1]): 37% | Activity (Trypanosoma cruzi [2]): 50% | Activity [3]: 50% | Activity [4]: Active

CO[C@@H]1O[C@H](Cn2cc(-c3ccccc3)nn2)[C@H](O)[C@H](O)[C@H]1O
inhibition (Trypanosoma cruzi [1]): 14%

OC[C@H]1O[C@@H](n2cc(-c3ccccc3)nn2)[C@H](O)[C@@H](O)[C@H]1O
inhibition (Trypanosoma cruzi [1]): 15%

CO[C@@H]1O[C@H](Cn2cc(CN3C(=O)c4ccccc4C3=O)nn2)[C@H](O)[C@H](O)[C@H]1O
inhibition (Trypanosoma cruzi [5]): 11%

OC[C@H]1O[C@@H](n2cc(COCC3CO3)nn2)[C@H](O)[C@@H](O)[C@H]1O (mixture of isomers)
inhibition (Trypanosoma cruzi [1]): 27% | Activity [4]: Non-toxic

CO[C@@H]1O[C@H](Cn2cc(-c3cccc(C(F)(F)F)c3)nn2)[C@H](O)[C@H](O)[C@H]1O
inhibition (Trypanosoma cruzi [1]): 3%

CO[C@@H]1O[C@H](Cn2cc(COCC3CO3)nn2)[C@H](O)[C@H](O)[C@H]1O (mixture of isomers)
inhibition (Trypanosoma cruzi [1]): 25%

CC(O)Cc1cn([C@@H]2O[C@H](CO)[C@H](O)[C@H](O)[C@H]2O)nn1 (single isomer, unassigned)
inhibition (Trypanosoma cruzi [1]): 14%

CO[C@@H]1O[C@H](Cn2cc(CO)nn2)[C@H](O)[C@H](O)[C@H]1O
inhibition (Trypanosoma cruzi [1]): 28%

CO[C@@H]1O[C@H](Cn2cc(-c3ccccn3)nn2)[C@H](O)[C@H](O)[C@H]1O
inhibition (Trypanosoma cruzi [1]): 14%

CO[C@@H]1O[C@H](Cn2cc(CCCCO)nn2)[C@H](O)[C@H](O)[C@H]1O
inhibition (Trypanosoma cruzi [1]): 27%

CO[C@@H]1O[C@H](Cn2cc(CCc3ccccc3)nn2)[C@H](O)[C@H](O)[C@H]1O
inhibition (Trypanosoma cruzi [1]): 14%

CN(Cc1ccccc1)Cc1cn([C@@H]2O[C@H](CO)[C@H](O)[C@H](O)[C@H]2O)nn1
inhibition (Trypanosoma cruzi [1]): 22%

COC(=O)c1cn([C@@H]2O[C@H](CO)[C@H](O)[C@H](O)[C@H]2O)nn1
inhibition (Trypanosoma cruzi [1]): 28%

CO[C@@H]1O[C@H](Cn2cc(Cc3ccccc3)nn2)[C@H](O)[C@H](O)[C@H]1O
inhibition (Trypanosoma cruzi [1]): 29%

CO[C@@H]1O[C@H](Cn2cc(CCCO)nn2)[C@H](O)[C@H](O)[C@H]1O
inhibition (Trypanosoma cruzi [1]): 24% | Activity [4]: Non-toxic

CO[C@@H]1O[C@H](Cn2cc(-c3ccccc3Br)nn2)[C@H](O)[C@H](O)[C@H]1O
inhibition (Trypanosoma cruzi [1]): 29%

O=C(O)CCCc1cn([C@@H]2O[C@H](CO)[C@H](O)[C@H](O)[C@H]2O)nn1
inhibition (Trypanosoma cruzi [1]): 10%

OC[C@H]1O[C@@H](n2cc(-c3ccc(C(F)(F)F)cc3)nn2)[C@H](O)[C@@H](O)[C@H]1O
inhibition (Trypanosoma cruzi [5]): 9% | Activity [4]: Toxic

CO[C@@H]1O[C@H](Cn2cc(-c3ccc(N)cc3)nn2)[C@H](O)[C@H](O)[C@H]1O
inhibition (Trypanosoma cruzi [1]): 34%

CO[C@@H]1O[C@H](Cn2cc(-c3cccnc3)nn2)[C@H](O)[C@H](O)[C@H]1O
inhibition (Trypanosoma cruzi [1]): 20%

CC(=O)N[C@H]1[C@H]([C@H](O)[C@H](O)CO)OC(C(=O)O)=C[C@@H]1O
inhibition (Trypanosoma cruzi [1]): 33%

OC[C@H]1O[C@@H](n2cc(-c3ccc(Br)cc3)nn2)[C@H](O)[C@@H](O)[C@H]1O
inhibition (Trypanosoma cruzi [5]): inactive | Activity [3]: 50% | Activity [4]: Active

CCC(O)c1cn(C[C@H]2O[C@@H](OC)[C@H](O)[C@@H](O)[C@H]2O)nn1 (mixture of isomers)
inhibition (Trypanosoma cruzi [1]): 29% | Activity [4]: Non-toxic

OC[C@H]1O[C@@H](n2cc(-c3cccc(C(F)(F)F)c3)nn2)[C@H](O)[C@@H](O)[C@H]1O
inhibition (Trypanosoma cruzi [1]): 31%

OC[C@H]1O[C@@H](n2cc(-c3ccccc3C(F)(F)F)nn2)[C@H](O)[C@@H](O)[C@H]1O
inhibition (Trypanosoma cruzi [1]): 14%

Nc1ccc(-c2cn([C@@H]3O[C@H](CO)[C@H](O)[C@H](O)[C@H]3O)nn2)cc1
inhibition (Trypanosoma cruzi [1]): 19% | Activity (Trypanosoma cruzi [6]; [7]): Active | Activity [4]: Non-toxic

CO[C@@H]1O[C@H](Cn2cc(-c3ccccc3N)nn2)[C@H](O)[C@H](O)[C@H]1O
inhibition (Trypanosoma cruzi [1]): 24%

CO[C@@H]1O[C@H](Cn2cc(-c3ccc(C(F)(F)F)cc3)nn2)[C@H](O)[C@H](O)[C@H]1O
inhibition (Trypanosoma cruzi [5]): 10% | Activity (Trypanosoma cruzi [6]; [7]): Active | Activity [3]: 50% | Activity [4]: Toxic

OCCCc1cn([C@@H]2O[C@H](CO)[C@H](O)[C@H](O)[C@H]2O)nn1
inhibition (Trypanosoma cruzi [1]): 27%

O=C1c2ccccc2C(=O)N1Cc1cn([C@@H]2O[C@H](CO)[C@H](O)[C@H](O)[C@H]2O)nn1
inhibition (Trypanosoma cruzi [1]): 25%

CO[C@@H]1O[C@H](Cn2cc(CN(C)Cc3ccccc3)nn2)[C@H](O)[C@H](O)[C@H]1O
inhibition (Trypanosoma cruzi [1]): 17% | Activity (Trypanosoma cruzi [6]): Active | Activity [4]: Non-toxic

CO[C@@H]1O[C@H](Cn2cc(-c3ccccc3C(F)(F)F)nn2)[C@H](O)[C@H](O)[C@H]1O
inhibition (Trypanosoma cruzi [1]): 11%

OCc1cn([C@@H]2O[C@H](CO)[C@H](O)[C@H](O)[C@H]2O)nn1
inhibition (Trypanosoma cruzi [1]): 11%

CO[C@@H]1O[C@H](Cn2cc(CC(C)O)nn2)[C@H](O)[C@H](O)[C@H]1O (mixture of isomers)
inhibition (Trypanosoma cruzi [1]): 10%

OCCCCc1cn([C@@H]2O[C@H](CO)[C@H](O)[C@H](O)[C@H]2O)nn1
inhibition (Trypanosoma cruzi [1]): 26%

CO[C@@H]1O[C@H](Cn2cc(-c3ccc(Br)cc3)nn2)[C@H](O)[C@H](O)[C@H]1O
inhibition (Trypanosoma cruzi [5]): 3% | Activity [4]: Toxic

Cc1ncc(COP(=O)(O)O)c(C=O)c1O
inhibition (Trypanosoma cruzi [1]): 65%

CO[C@@H]1O[C@H](Cn2cc(CCCC(=O)O)nn2)[C@H](O)[C@H](O)[C@H]1O
inhibition (Trypanosoma cruzi [1]): inactive

Nc1ccccc1-c1cn([C@@H]2O[C@H](CO)[C@H](O)[C@H](O)[C@H]2O)nn1
inhibition (Trypanosoma cruzi [1]): 30% | Activity [4]: Non-toxic

CCC(O)c1cn([C@@H]2O[C@H](CO)[C@H](O)[C@H](O)[C@H]2O)nn1 (single isomer, unassigned)
inhibition (Trypanosoma cruzi [1]): 13%

OC[C@H]1O[C@@H](n2cc(-c3cccnc3)nn2)[C@H](O)[C@@H](O)[C@H]1O
inhibition (Trypanosoma cruzi [5]): 15% | Activity [3]: 50% | Activity [4]: Toxic

COC(=O)c1cn(C[C@H]2O[C@@H](OC)[C@H](O)[C@@H](O)[C@H]2O)nn1
inhibition (Trypanosoma cruzi [1]): 30%

OC[C@H]1O[C@@H](n2cc(-c3ccccn3)nn2)[C@H](O)[C@@H](O)[C@H]1O
inhibition (Trypanosoma cruzi [1]): 13% | Activity [4]: Non-toxic

OC[C@H]1O[C@@H](n2cc(CCc3ccccc3)nn2)[C@H](O)[C@@H](O)[C@H]1O
inhibition (Trypanosoma cruzi [1]): 16% | Activity [4]: Toxic
